Data on 19 molecules can be found in ChEMBL document CHEMBL5244268, “Preventing Candida albicans biofilm formation using aromatic-rich piperazines” (Bioorg Med Chem, 2020).

In brackets after ≈: the same amount, converted by molar mass. Activity calls are given as the source filed them. No cut-off for these calls is given here.

Test [1] relates to Candida albicans. Put plainly: Antibiofilm activity against Candida albicans ATCC 28366 assessed as disruption of preformed biofilm incubated for 12 hrs by crystal violet staining based absorbance spectrometry analysis. The class given is functional, organism-based. An outline of the steps:
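Mature biofilms grown 36 to 48 h in Sabouraud pH 7.0 without compound; medium and free cells removed, rinsed with 50 mM PBS pH 7.0, then two-fold serial dilutions in PBS added for 12 h at 37 °C. Residual biofilm stained with crystal violet, dye released in 75% ethanol, A550 read. PBS-treated biofilms as controls.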

In test [2] the test system is Candida albicans. Kind of test: Antibiofilm activity against Candida albicans ATCC 28366 assessed as inhibition of biofilm formation at 2 ug/ml incubated for 24 to 48 hrs by crystal violet staining based absorbance spectrometry analysis. Format: functional, organism-based. Conditions: dose 2.0 µg/ml, time 24-48 hrs. An outline of the steps: (§1)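 Overnight cultures (37 °C, aerobic, Sabouraud pH 7.0) adjusted to OD660 0.2, mixed 1:1 with two-fold serial dilutions in medium and incubated at 37 °C. Biofilm stained with crystal violet, dye released in 75% ethanol, A550 read. Growth relative to compound-free wells (100%) after blank subtraction. At least two independent experiments in triplicate, t test.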

The test system of test [3] is Candida albicans. Kind of test: Antifungal activity against Candida albicans ATCC 28366 assessed as inhibition of fungal growth incubated for 24 hrs by plate count determination. Format: functional. Summed up: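 Biofilm-assay setup (Sabouraud pH 7.0, inoculum OD660 0.2, serial two-fold dilutions, 37 °C). […] Highest value kept when replicates differ. At least two independent experiments in triplicate.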

The subject of test [4] is Candida albicans. Put plainly: Fungicidal activity against Candida albicans ATCC 28366 assessed as prevention of colony formation incubated for 24 hrs. The class given is functional.
Test [5] deals with Candida albicans. Kind of test: Antibiofilm activity against Candida albicans ATCC 28366 incubated for 24 to 48 hrs by crystal violet staining based absorbance spectrometry analysis. Format: functional, organism-based. To be noted: time 24-48 hrs. Summed up: as §1
Test [6] has as its system Candida albicans. Kind of test: Antifungal activity against Candida albicans ATCC 28366 assessed as reduction in fungal growth incubated for 24 hrs by plate count determination. The class given is functional, organism-based.
For test [7], the system named is Candida albicans. Put plainly: Antibiofilm activity against Candida albicans ATCC 28366 at up to 96 ug/ml incubated for 24 to 48 hrs by crystal violet staining based absorbance spectrometry analysis. Format: functional, organism-based. To be noted: dose <= 96.0 µg/ml, time 24-48 hrs. An outline of the steps:
as §1

The test system of test [8] is Candida albicans. Put plainly: Antibiofilm activity against Candida albicans ATCC 28366 assessed as inhibition of filamentation at 8 ug/ml incubated for 4 hrs in Lee's medium by microscopic analysis. Format: functional, organism-based. To be noted: dose 8.0 µg/ml. An outline of the steps: (§2)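 Yeast-form cells grown overnight in YPD at 30 °C. 50 µL inoculated into 5 mL hypha-inducing medium (e.g., Spider: 1% nutrient broth, 1% mannitol, 0.2% K2HPO4, pH 7.2) containing two-fold dilutions, then 4 h at 37 °C. At least 100 cells per replicate counted as hypha (pseudohyphae and intermediates included) or yeast. Compound-free control for maximal conversion. At least two independent experiments in triplicate.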

For test [9], the system named is Candida albicans. Kind of test: Antibiofilm activity against Candida albicans LAM-1 assessed as inhibition of morphogenesis at 8 ug/ml incubated for 4 hrs in spider medium by microscopic analysis. Format: functional, organism-based. Conditions: dose 8.0 µg/ml. Summed up: as §2
In test [10] the test system is Candida albicans. Put plainly: Antibiofilm activity against Candida albicans ATCC 28366 assessed as inhibition of morphogenesis at 8 ug/ml incubated for 4 hrs in spider medium by microscopic analysis. The class given is functional, organism-based. Conditions: dose 8.0 µg/ml. An outline of the steps:
as §2

Test [11] relates to Candida albicans. Kind of test: Antibiofilm activity against Candida albicans ATCC 28366 assessed as inhibition of morphological switching at 8 ug/ml incubated for 4 hrs in YPD medium with fetal bovine serum by microscopic analysis. Conditions: dose 8.0 µg/ml. The class given is functional, organism-based. An outline of the steps: as §2
In test [12] the test system is Candida albicans. Put plainly: Antibiofilm activity against Candida albicans ATCC 28366 assessed as inhibition of N-acetylglucosamine induced morphological switching at 8 ug/ml incubated for 4 hrs by microscopic analysis. Format: functional, organism-based. To be noted: dose 8.0 µg/ml. An outline of the steps: as §2
Test [13] concerns Candida albicans. Put plainly: Antibiofilm activity against Candida albicans LAM-1 assessed as reduction in fungal growth at 8 ug/ml incubated for 4 hrs in spider medium by plate count determination. Format: functional, organism-based. Conditions: dose 8.0 µg/ml. An outline of the steps: (§3)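 After the 4 h, 37 °C morphogenesis incubation in Spider medium (YPD overnight inoculum, 50 µL into 5 mL), OD660 measured to follow fungal growth; C. albicans viability confirmed by plate count.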

Test [14] concerns Candida albicans. Kind of test: Antibiofilm activity against Candida albicans ATCC 28366 assessed as reduction in fungal growth at 8 ug/ml incubated for 4 hrs in spider medium by plate count determination. Conditions: dose 8.0 µg/ml. Format: functional, organism-based. Summed up: as §3
Test [15] has as its system Candida albicans. Put plainly: Antibiofilm activity against Candida albicans ATCC 28366 assessed as inhibition of nitrogen deprivation induced morphological switching at 8 ug/ml incubated for 4 hrs in SLAD media by microscopic analysis. Conditions: dose 8.0 µg/ml. The class given is functional, organism-based. Summed up: as §2
In test [16] the test system is Candida albicans. Put plainly: Antibiofilm activity against Candida albicans ATCC 28366 assessed as inhibition of biofilm formation at 0.5 to 32 ug/ml incubated for 24 to 48 hrs by crystal violet staining based absorbance spectrometry analysis. To be noted: dose 0.5-32 µg/ml, time 24-48 hrs. The class given is functional, organism-based. An outline of the steps:
as §1

In test [17] the test system is Candida albicans. Kind of test: Antifungal activity against Candida albicans ATCC 28366 assessed as reduction in fungal growth at up to 64 ug/ml incubated for 24 hrs by plate count determination. Conditions: dose <= 64.0 µg/ml. Format: functional, organism-based.
Test [18] has as its system Candida albicans. Put plainly: Antibiofilm activity against Candida albicans ATCC 28366 at 48 ug/ml incubated for 24 to 48 hrs by crystal violet staining based absorbance spectrometry analysis. The class given is functional, organism-based. To be noted: dose 48.0 µg/ml, time 24-48 hrs. An outline of the steps:
as §1

Test [19] relates to Candida albicans. Kind of test: Antibiofilm activity against Candida albicans ATCC 28366 assessed as inhibition of morphogenesis at 1 to 4 ug/ml incubated for 4 hrs in spider medium by microscopic analysis. Format: functional, organism-based. Conditions: dose 1-4 µg/ml. An outline of the steps:
as §2

For test [20], the system named is Candida albicans. Put plainly: Antibiofilm activity against Candida albicans ATCC 28366 assessed as reduction in fungal growth at 1 to 4 ug/ml incubated for 4 hrs in spider medium by plate count determination. The class given is functional, organism-based. Conditions: dose 1-4 µg/ml. An outline of the steps:
as §3

The subject of test [21] is Candida albicans. Put plainly: Antibiofilm activity against Candida albicans LAM-1 assessed as reduction in fungal growth at 1 to 4 ug/ml incubated for 4 hrs in spider medium by plate count determination. The class given is functional, organism-based. To be noted: dose 1-4 µg/ml. An outline of the steps: as §3

As to `c1ccc(COc2ccc(C[C@@H]3CN[C@H](Cc4ccc(OCc5ccccc5)cc4)CN3)cc2)cc1`, the result in the test with Candida albicans [1] was inactive. Moreover, the inhibition entry in the test on Candida albicans [2] is “Active”. The minimal inhibitory concentration (MIC) (in general, the lowest concentration found to suppress growth) in the test with Candida albicans [3] was determined as 24 µg/mL (≈ 50.1 µM). Moreover, in the test with Candida albicans [4], the minimum fungicidal concentration (MFC) (in general, the lowest tested concentration that kills the fungus rather than only halting it) came out at 24 µg/mL (≈ 50.1 µM).
For the molecule `Oc1ccc(C[C@@H]2CN[C@H](Cc3ccc(O)cc3)CN2)cc1`, the outcome with Candida albicans [1], with Candida albicans [5] and with Candida albicans [6] was inactive.
In the case of `Oc1ccc(C[C@@H]2CN[C@H](Cc3ccccc3)CN2)cc1`, the outcome with Candida albicans [1], in the test on Candida albicans [5] and in the test with Candida albicans [6] was inactive.
`CN1C[C@H](Cc2ccccc2)N(C)C[C@H]1Cc1ccccc1`: in the test on Candida albicans [7], the outcome was inactive.
On the same count and under the same terms, the entry for `CN1C[C@H](Cc2ccccc2)N(C)C[C@@H]1Cc1ccccc1` is “inactive”.
In the case of `CN1C[C@H](Cc2ccc(OCc3ccccc3)cc2)N(C)C[C@@H]1Cc1ccc(OCc2ccccc2)cc1`, the outcome in the test on Candida albicans [5] and in the test with Candida albicans [6] was inactive.
On to `CN1C[C@H](Cc2ccc(OCc3ccccc3)cc2)N(C)C[C@@H]1Cc1ccccc1`, for which the inhibition result with Candida albicans [8], with Candida albicans [9], with Candida albicans [10], in the test with Candida albicans [11], with Candida albicans [12] and with Candida albicans [15] was “inactive” each time. Besides, the outcome with Candida albicans [5], with Candida albicans [6], in the test on Candida albicans [13] and with Candida albicans [14] was inactive.
As for `Oc1ccc(C[C@H]2CN[C@@H](Cc3ccccc3)CN2)cc1`, the outcome in the test with Candida albicans [1], in the test with Candida albicans [5] and in the test on Candida albicans [6] was inactive.
In the case of `c1ccc(COc2ccc(C[C@H]3CN[C@H](Cc4ccccc4)CN3)cc2)cc1`, the inhibition result with Candida albicans [16] was “Active”. Further, the result in the test with Candida albicans [1] and in the test on Candida albicans [17] was inactive.
Turning to `c1ccc(COc2ccc(C[C@H]3CN[C@H](Cc4ccc(OCc5ccccc5)cc4)CN3)cc2)cc1`, the outcome in the test with Candida albicans [1] was inactive. Besides, the outcome with Candida albicans [18] was Active. Besides, the minimal inhibitory concentration (MIC) in the test on Candida albicans [3] is greater than 128 µg/mL.
For `c1ccc(C[C@H]2CN[C@H](Cc3ccccc3)CN2)cc1`, the outcome in the test with Candida albicans [1] and with Candida albicans [7] was inactive.
With `c1ccc(COc2ccc(C[C@H]3CN[C@@H](Cc4ccc(OCc5ccccc5)cc4)CN3)cc2)cc1`, the outcome in the test on Candida albicans [1] was inactive. Moreover, the inhibition entry with Candida albicans [2] was “Active”. Besides, the minimal inhibitory concentration (MIC) in the test on Candida albicans [3] came out at 24 µg/mL (≈ 50.1 µM). In addition, the minimal fungicidal concentration (MFC) in the test with Candida albicans [4] was found to be 24 µg/mL (≈ 50.1 µM).
In the case of `c1ccc(COc2ccc(C[C@@H]3CN[C@H](Cc4ccccc4)CN3)cc2)cc1`, the inhibition entry in the test with Candida albicans [16] and with Candida albicans [19] was “Active” throughout. In addition, the result in the test with Candida albicans [1], in the test with Candida albicans [20], in the test with Candida albicans [21] and with Candida albicans [17] was inactive.
Turning to `CN1C[C@H](Cc2ccc(O)cc2)N(C)C[C@@H]1Cc1ccc(O)cc1`, the result in the test on Candida albicans [5] and with Candida albicans [6] was inactive.
For `c1ccc(C[C@H]2CN[C@@H](Cc3ccccc3)CN2)cc1`, the result in the test with Candida albicans [1] and in the test with Candida albicans [7] was inactive.
For the molecule `c1ccc(C[C@@H]2CN[C@H](Cc3ccccc3)CN2)cc1`, the outcome in the test with Candida albicans [1] and with Candida albicans [7] was inactive.
As for `c1ccc(COc2ccc(C[C@@H]3CN[C@@H](Cc4ccccc4)CN3)cc2)cc1`, the inhibition entry with Candida albicans [16] was “Active”. Also, the result with Candida albicans [1] and with Candida albicans [17] was inactive. In the test with Candida albicans [3], the minimum inhibitory concentration (MIC) was greater than 128 µg/mL.
Consider `CN1C[C@@H](Cc2ccccc2)N(C)C[C@H]1Cc1ccccc1`, for which the outcome in the test on Candida albicans [7] was inactive.
Regarding `Oc1ccc(C[C@H]2CN[C@@H](Cc3ccc(O)cc3)CN2)cc1`, the result with Candida albicans [1], with Candida albicans [5] and in the test with Candida albicans [6] was inactive.
